Activity calls are given as the source filed them. No cut-off for these calls is given here.
Assays:
[1] = target: Ephrin type-A receptor 7 (Homo sapiens) (UniProt Q15375); experiment: Inhibition of recombinant human EPhA7 (613 to 909 residues) at 1 uM using KTFCGTPEYLAPEVRREPRILSEEEQEMFRDFDYIADWC as substrate incubated for 40 mins in presence of [gamma-33P]-ATP by scintillation counting method relative to control
[2] = target: Protein kinase C alpha type (Homo sapiens) (UniProt P17252); experiment: Inhibition of recombinant human full length PKCalpha at 1 uM using histone H1 as substrate incubated for 40 mins in presence of [gamma-33P]-ATP by scintillation counting method relative to control
[3] = target: ALK tyrosine kinase receptor (Homo sapiens) (UniProt Q9UM73); experiment: Inhibition of recombinant human ALK (1058 to end residues) at 1 uM using KKKSPGEYVNIEF as substrate incubated for 40 mins in presence of [gamma-33P]-ATP by scintillation counting method relative to control
Sequence of ALK tyrosine kinase receptor (Homo sapiens) (Q9UM73 19-1620 limits assumed): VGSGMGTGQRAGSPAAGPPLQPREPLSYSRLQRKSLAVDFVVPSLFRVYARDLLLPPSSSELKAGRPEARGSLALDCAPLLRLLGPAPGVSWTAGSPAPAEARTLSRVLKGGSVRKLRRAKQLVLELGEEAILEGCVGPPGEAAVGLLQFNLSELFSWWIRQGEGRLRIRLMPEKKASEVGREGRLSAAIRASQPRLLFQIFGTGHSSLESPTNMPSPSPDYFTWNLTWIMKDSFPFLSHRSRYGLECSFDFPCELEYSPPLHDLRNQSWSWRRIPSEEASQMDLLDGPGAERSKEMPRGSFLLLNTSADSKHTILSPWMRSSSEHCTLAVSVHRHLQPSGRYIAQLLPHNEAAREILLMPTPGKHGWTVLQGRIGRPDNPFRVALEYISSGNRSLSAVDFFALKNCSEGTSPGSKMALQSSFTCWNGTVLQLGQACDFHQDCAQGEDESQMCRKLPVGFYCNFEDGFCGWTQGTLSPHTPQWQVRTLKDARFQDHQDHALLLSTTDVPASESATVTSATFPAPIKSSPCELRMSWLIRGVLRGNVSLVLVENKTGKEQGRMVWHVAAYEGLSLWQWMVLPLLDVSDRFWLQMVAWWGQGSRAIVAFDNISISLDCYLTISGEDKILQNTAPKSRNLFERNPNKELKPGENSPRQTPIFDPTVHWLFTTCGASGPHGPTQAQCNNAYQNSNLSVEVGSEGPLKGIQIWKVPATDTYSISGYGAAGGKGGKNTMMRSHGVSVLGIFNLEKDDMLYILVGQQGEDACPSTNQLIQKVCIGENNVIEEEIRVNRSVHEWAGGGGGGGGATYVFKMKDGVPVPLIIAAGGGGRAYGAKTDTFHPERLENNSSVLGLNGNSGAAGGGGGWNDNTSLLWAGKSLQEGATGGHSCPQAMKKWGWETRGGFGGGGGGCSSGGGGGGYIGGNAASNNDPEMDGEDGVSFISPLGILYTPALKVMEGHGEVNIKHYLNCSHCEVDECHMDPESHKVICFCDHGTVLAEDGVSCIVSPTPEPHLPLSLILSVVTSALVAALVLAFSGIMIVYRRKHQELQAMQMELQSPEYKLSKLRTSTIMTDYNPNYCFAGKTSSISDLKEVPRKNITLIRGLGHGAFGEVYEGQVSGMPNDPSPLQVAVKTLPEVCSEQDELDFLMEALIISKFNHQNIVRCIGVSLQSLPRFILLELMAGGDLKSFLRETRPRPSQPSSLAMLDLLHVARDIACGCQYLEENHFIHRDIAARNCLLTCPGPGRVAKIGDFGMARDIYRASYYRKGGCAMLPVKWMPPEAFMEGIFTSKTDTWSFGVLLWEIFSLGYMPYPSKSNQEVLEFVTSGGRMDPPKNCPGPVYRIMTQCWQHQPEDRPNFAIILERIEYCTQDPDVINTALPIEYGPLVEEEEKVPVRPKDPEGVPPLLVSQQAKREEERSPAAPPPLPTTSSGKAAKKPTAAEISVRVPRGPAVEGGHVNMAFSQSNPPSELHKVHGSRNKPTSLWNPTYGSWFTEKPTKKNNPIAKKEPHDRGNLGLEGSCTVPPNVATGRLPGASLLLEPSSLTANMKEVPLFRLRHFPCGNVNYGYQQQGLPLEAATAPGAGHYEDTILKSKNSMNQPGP
In short: (§1)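 Kinase panel profiling at 1 μM performed by Eurofins KinaseProfiler; percent inhibition reported as mean of two independent experiments.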

[4] = target: Serine/threonine-protein kinase PAK 5 (Homo sapiens) (UniProt Q9P286); experiment: Inhibition of recombinant human PAK5 (425 to end residues) at 1 uM using RRRLSFAEPG as substrate incubated for 40 mins in presence of [gamma-33P]-ATP by scintillation counting method relative to control
[5] = target: Phosphatidylinositol 3-kinase C2 domain-containing subunit gamma (Homo sapiens) (UniProt O75747); experiment: Inhibition of recombinant human PI3KC2gamma (468 to 1203 residues) at 1 uM using phosphatidylinositol as substrate incubated for 40 mins in presence of [gamma-33P]-ATP by scintillation counting method relative to control
[6] = target: Cyclin-dependent kinase 1/cyclin B1 (Homo sapiens, UniProt P06493); experiment: Inhibition of recombinant human full length CDK1/CyclinB using histone H1 as substrate incubated for 40 mins in presence of [gamma-33P]-ATP by scintillation counting method; type: protein-complex assay
Sequence of Cyclin-dependent kinase 1/cyclin B1 (P06493 whole entry): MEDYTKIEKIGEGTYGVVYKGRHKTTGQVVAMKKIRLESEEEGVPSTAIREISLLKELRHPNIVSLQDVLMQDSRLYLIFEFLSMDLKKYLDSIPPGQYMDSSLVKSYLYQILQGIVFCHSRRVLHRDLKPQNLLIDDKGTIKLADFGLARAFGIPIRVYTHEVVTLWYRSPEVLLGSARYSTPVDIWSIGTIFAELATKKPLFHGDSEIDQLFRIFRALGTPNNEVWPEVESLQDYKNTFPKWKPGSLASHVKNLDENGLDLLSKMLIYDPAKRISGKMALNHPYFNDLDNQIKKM
Sequence of Cyclin-dependent kinase 1/cyclin B1 (P14635 whole entry, further chain): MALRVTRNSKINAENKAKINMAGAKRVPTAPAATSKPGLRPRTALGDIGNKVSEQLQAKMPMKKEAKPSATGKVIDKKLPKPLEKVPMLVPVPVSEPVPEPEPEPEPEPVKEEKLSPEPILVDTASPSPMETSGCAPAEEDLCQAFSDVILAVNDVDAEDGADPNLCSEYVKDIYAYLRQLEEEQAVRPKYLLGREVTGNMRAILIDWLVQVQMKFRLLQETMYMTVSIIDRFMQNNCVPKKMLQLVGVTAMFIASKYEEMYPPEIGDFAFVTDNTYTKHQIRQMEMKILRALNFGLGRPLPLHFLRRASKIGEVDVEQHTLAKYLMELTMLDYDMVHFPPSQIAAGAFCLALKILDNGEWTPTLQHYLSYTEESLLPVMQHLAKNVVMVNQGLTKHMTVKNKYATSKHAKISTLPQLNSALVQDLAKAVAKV

[7] = target: Receptor tyrosine-protein kinase erbB-2 (Homo sapiens) (UniProt P04626); experiment: Inhibition of recombinant human ERBB2 (676 to end residues) at 1 uM using poly (Glu, Tyr) 4:1 as substrate incubated for 40 mins in presence of [gamma-33P]-ATP by scintillation counting method relative to control
Sequence of Receptor tyrosine-protein kinase erbB-2 (Homo sapiens) (P04626 whole entry): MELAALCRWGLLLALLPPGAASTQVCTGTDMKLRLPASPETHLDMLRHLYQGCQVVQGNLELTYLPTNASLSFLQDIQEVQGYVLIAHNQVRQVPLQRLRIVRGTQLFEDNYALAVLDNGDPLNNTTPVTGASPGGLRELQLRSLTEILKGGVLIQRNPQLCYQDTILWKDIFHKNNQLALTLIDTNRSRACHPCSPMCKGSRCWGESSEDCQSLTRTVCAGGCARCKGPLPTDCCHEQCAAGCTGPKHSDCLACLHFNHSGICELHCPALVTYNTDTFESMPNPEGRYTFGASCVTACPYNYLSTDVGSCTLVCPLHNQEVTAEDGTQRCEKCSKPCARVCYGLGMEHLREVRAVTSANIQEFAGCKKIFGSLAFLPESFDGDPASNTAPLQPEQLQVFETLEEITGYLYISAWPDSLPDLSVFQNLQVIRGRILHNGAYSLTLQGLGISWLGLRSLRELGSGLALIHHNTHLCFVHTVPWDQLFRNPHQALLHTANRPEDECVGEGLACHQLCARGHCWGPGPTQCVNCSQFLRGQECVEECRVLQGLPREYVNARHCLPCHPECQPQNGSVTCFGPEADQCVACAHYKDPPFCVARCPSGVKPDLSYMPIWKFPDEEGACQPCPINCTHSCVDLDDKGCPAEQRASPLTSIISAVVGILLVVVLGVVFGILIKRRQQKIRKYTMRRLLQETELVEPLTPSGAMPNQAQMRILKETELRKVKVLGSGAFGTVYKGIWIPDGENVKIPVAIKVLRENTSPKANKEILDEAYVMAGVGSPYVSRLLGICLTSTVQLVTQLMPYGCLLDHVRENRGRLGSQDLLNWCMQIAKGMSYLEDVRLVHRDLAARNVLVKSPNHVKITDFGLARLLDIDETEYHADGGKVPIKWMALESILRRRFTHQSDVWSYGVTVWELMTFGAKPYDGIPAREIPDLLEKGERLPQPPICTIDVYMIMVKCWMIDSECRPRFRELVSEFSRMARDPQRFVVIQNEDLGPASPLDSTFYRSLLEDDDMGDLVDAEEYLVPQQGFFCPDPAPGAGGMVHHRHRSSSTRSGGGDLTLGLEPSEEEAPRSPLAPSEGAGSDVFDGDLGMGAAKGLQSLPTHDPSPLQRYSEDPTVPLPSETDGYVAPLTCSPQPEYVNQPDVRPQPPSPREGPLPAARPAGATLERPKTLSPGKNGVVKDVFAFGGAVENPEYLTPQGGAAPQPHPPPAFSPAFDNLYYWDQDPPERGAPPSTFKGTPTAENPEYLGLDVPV

[8] = target: Calcium/calmodulin-dependent protein kinase type 1 (Homo sapiens) (UniProt Q14012); experiment: Inhibition of recombinant human CAMKIalpha (2 to end residues) at 1 uM using […] as substrate incubated for 40 mins in presence of [gamma-33P]-ATP by scintillation counting method relative to control
In short: (§2)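 Tested at a single 1 uM in an outsourced commercial kinase-profiling panel, read as percent inhibition. Each value is the mean of two independent experiments.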

[9] = target: Wee1-like protein kinase (Homo sapiens) (UniProt P30291); experiment: Inhibition of recombinant human WEE1 (214 to end residues) at 1 uM using LSNLYHQGKFLQTFCGSPLYRRR as substrate incubated for 40 mins in presence of [gamma-33P]-ATP by scintillation counting method relative to control
Sequence of Wee1-like protein kinase (Homo sapiens) (P30291 whole entry, looked up): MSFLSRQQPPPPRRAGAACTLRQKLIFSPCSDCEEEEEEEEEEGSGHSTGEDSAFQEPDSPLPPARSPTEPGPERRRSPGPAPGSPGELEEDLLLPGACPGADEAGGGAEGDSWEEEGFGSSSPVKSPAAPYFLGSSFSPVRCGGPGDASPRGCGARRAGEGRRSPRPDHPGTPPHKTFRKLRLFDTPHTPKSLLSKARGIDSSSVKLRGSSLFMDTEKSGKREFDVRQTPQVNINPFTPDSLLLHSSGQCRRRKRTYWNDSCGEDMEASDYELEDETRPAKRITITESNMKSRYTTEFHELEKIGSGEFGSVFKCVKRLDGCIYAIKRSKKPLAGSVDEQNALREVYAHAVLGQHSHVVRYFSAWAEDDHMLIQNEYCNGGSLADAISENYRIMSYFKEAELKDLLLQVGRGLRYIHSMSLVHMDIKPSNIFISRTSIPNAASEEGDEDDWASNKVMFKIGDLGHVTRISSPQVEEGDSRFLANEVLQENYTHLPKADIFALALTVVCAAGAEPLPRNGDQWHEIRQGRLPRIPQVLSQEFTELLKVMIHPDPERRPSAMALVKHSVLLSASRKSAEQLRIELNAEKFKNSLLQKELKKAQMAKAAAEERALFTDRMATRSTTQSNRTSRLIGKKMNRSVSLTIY

[10] = target: Leucine-rich repeat serine/threonine-protein kinase 2 (Homo sapiens) (UniProt Q5S007); experiment: Inhibition of recombinant human LRRK2 (970 to end residues) at 1 uM using RLGRDKYKTLRQIRQ as substrate incubated for 40 mins in presence of [gamma-33P]-ATP by scintillation counting method relative to control
[11] = Toxicity in BALB/c mouse assessed as effect on blood parameter by measuring eosinophils content at 40 mg/kg, po administered once two days for 4 times by hematology analyzer; details: in vivo
[12] = target: Serine/threonine-protein kinase SIK2 (Homo sapiens) (UniProt Q9H0K1); experiment: Inhibition of recombinant human SIK2 (1 to 276 residues) at 1 uM using KKKVSRSGLYRSPSMPENLNRPR as substrate incubated for 40 mins in presence of [gamma-33P]-ATP by scintillation counting method relative to control
[13] = target: Platelet-derived growth factor receptor alpha (Homo sapiens) (UniProt P16234); experiment: Inhibition of recombinant human PDGFRalpha (550 to end residues) at 1 uM using poly(Glu, Tyr) 4:1 as substrate incubated for 40 mins in presence of [gamma-33P]-ATP by scintillation counting method relative to control; in short: as §2
[14] = target: Serine/threonine-protein kinase SIK1 (Homo sapiens) (UniProt P57059); experiment: Inhibition of recombinant human SIK (1 to 281 residues) at 1 uM using AMARAASAAALARRR as substrate incubated for 40 mins in presence of [gamma-33P]-ATP by scintillation counting method relative to control
[15] = target: Mitogen-activated protein kinase kinase kinase 5 (Homo sapiens) (UniProt Q99683); experiment: Inhibition of recombinant human ASK1 (649 to 946 residues) at 1 uM using myelin ba as substrate incubated for 40 mins in presence of [gamma-33P]-ATP by scintillation counting method relative to control; in short: as §2
[16] = target: Calcium/calmodulin-dependent protein kinase type 1B (Homo sapiens) (UniProt Q6P2M8); experiment: Inhibition of recombinant full length human CAMKIbeta at 1 uM using KKLRRTLSFAEP as substrate incubated for 40 mins in presence of [gamma-33P]-ATP by scintillation counting method relative to control; in short: as §1
Homo sapiens = organism: Homo sapiens; experiment: Inhibition of recombinant human full length PI3K p110alpha/p65alpha (1 to 571 residues) at 1 uM using phosphatidylinositol 4,5-bisphosphate as substrate incubated for 40 mins in presence of [gamma-33P]-ATP by scintillation counting method relative to control
[17] = target: Tyrosine-protein kinase HCK (Homo sapiens) (UniProt P08631); experiment: Inhibition of recombinant activated human HCK (230 to 497 residues) at 1 uM using GGMEDIYFEFMGGKKK as substrate incubated for 40 mins in presence of [gamma-33P]-ATP by scintillation counting method relative to control; in short: as §1
HeLa = experiment: Induction of apoptosis in human HeLa cells assessed as decrease in Bcl2 expression at 80 nM incubated for 48 hrs by Western blot analysis; type: functional, cell-based
In short: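 Cells were treated for 48 h, washed three times with PBS, and lysed in RIPA buffer. Immunoblots used anti-Rb, anti-phospho-Rb, anti-Ki67 and anti-Bcl-2 (each 1:1000), with β-actin as loading control.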

MDA-MB-231 = experiment: Antiproliferative activity against human MDA-MB-231 cells at 40 nM assessed as reduction in cell viability incubated for 48 hrs by EdU staining based laser scanning confocal microscopy; type: functional
In short: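 Cells, 5×10^4, were seeded in 24-well plates and treated for 48 h. They were then labeled using an EdU Apollo 488 imaging kit with Hoechst 33342 nuclear stain and imaged by laser scanning confocal microscopy. Percent EdU-positive cells = EdU-positive/Hoechst-stained × 100%.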

SiHa = experiment: Antitumor activity against human SiHa cells xenografted in NOD/SCID BALB/c mouse assessed as tumor growth inhibition at 40 mg/kg, po administered for 21 days; type: functional, organism-based

For `Cc1ccc(NC(=O)C2(C(=O)Nc3ccc(Nc4ncc(F)c(-c5cc(F)c6nc(C)n(C(C)C)c6c5)n4)cc3)CC2)cc1`, the inhibition [1] was 81%, the inhibition [2] was 70% and the inhibition [3] was 18%. It also gave an inhibition [4] of 28%, an inhibition [5] of 38% and an IC50 [6] of 247 nM. It also gave an inhibition [7] of 3%, an inhibition [8] of 0% and an inhibition [9] of 5%. The inhibition [10] was 83%, the Activity [11] was “Non-Toxic” and the inhibition [12] was 43%. For the same compound, the inhibition [13] was 0%, the inhibition [14] was 21% and the inhibition [15] was 0%. The inhibition [16] was 8%, the inhibition (Homo sapiens) was 6% and the inhibition [17] was 33%.
With `COc1cc2nccc(Oc3ccc(NC(=O)C4(C(=O)Nc5ccc(F)cc5)CC4)cc3)c2cc1OC` [CABOZANTINIB] the Activity (HeLa) was “Active”, the inhibition (MDA-MB-231) was “Active” and the TGI (SiHa) was “Active”.

Reference: ChEMBL document CHEMBL4406821, “Novel dual inhibitors targeting CDK4 and VEGFR2 synergistically suppressed cancer progression and angiogenesis” (Eur J Med Chem, 2019)
